Data: ChEMBL document CHEMBL1137701, “Synthesis, characterization and antimicrobial activity of Co(II), Zn(II) and Cd(II) complexes with N-benzyloxycarbonyl-S-phenylalanine” (2009)
≈ marks a conversion by molar mass, not a printed value.

What was measured:
Format in all cases: functional
Micrococcus luteus [1] = test: Antibacterial activity against Micrococcus luteus ATCC 10240 after 24 hrs by broth microdilution method; conditions: ATCC 10240, 24 h
Procedure, shortened: (§1)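 Broth microdilution in Mueller-Hinton broth, run to NCCLS (2001). Overnight cultures were set to 2×10^6 CFU/ml final per well. Compounds were dissolved in 1% DMSO and tested as two-fold serial dilutions. TTC (0.05% final) served as growth indicator. Growth was read by absorbance at 600 nm after 24 h at 37 °C. MIC was the lowest concentration with no visible growth. Triplicate, with two growth controls.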

Staphylococcus aureus [2] = test: Antibacterial activity against Staphylococcus aureus ATCC 25923 after 24 hrs by broth microdilution method; conditions: ATCC 25923, 24 h; procedure, shortened: as §1
Candida albicans [3] = test: Antifungal activity against Candida albicans ATCC 10259 at 20 ug/disk after 72 hrs by agar diffusion method; conditions: ATCC 10259, 72 h, read-out: IZ
Procedure, shortened: (§2)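 Candida albicans grown 24 h at 25 °C in Sabouraud dextrose broth and diluted to 1×10^8 CFU/ml. This inoculum was spread on 4-mm Sabouraud dextrose agar. 6-mm discs were impregnated with 1 mg/ml DMSO stock solutions and incubated 72 h at 26 °C. Inhibition zone diameters measured in mm; DMSO control; triplicate, averaged.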

[4] = tested on: Staphylococcus epidermidis; test: Antibacterial activity against Staphylococcus epidermidis ATCC 12228 at 20 ug/disk after 24 hrs by agar diffusion method; conditions: ATCC 12228, 24 h, read-out: IZ
Procedure, shortened: (§3)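 Disc diffusion on 4-mm Mueller-Hinton agar, inoculated from 24 h MHB cultures (37 °C) diluted to 2×10^6 CFU/ml to give semiconfluent growth. 6-mm discs were impregnated with 1 mg/ml DMSO stock solutions. Plates were incubated 24 h at 37 °C and inhibition zone diameters measured in mm. DMSO solvent control; triplicate, averaged.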

[5] = tested on: Staphylococcus epidermidis; test: Antibacterial activity against Staphylococcus epidermidis ATCC 12228 after 24 hrs by broth microdilution method; conditions: ATCC 12228, 24 h; procedure, shortened: as §1
Bacillus subtilis [6] = test: Antibacterial activity against Bacillus subtilis ATCC 6633 at 20 ug/disk after 24 hrs by agar diffusion method; conditions: ATCC 6633, 24 h, read-out: IZ; procedure, shortened: as §3
Klebsiella pneumoniae [7] = test: Antibacterial activity against Klebsiella pneumoniae NCIMB 9111 at 20 ug/disk after 24 hrs by agar diffusion method; conditions: NCIMB 9111, 24 h, read-out: IZ; procedure, shortened: as §3
Candida albicans [8] = test: Antifungal activity against Candida albicans ATCC 24433 at 20 ug/disk after 72 hrs by agar diffusion method; conditions: ATCC 24433, 72 h, read-out: IZ; procedure, shortened: as §2
Pseudomonas aeruginosa [9] = test: Antibacterial activity against Pseudomonas aeruginosa ATCC 27853 after 24 hrs by broth microdilution method; conditions: ATCC 27853, 24 h; procedure, shortened: as §1
Bacillus subtilis [10] = test: Antibacterial activity against Bacillus subtilis ATCC 6633 after 24 hrs by broth microdilution method; conditions: ATCC 6633, 24 h; procedure, shortened: as §1
Micrococcus luteus [11] = test: Antibacterial activity against Micrococcus luteus ATCC 10240 at 20 ug/disk after 24 hrs by agar diffusion method; conditions: ATCC 10240, 24 h, read-out: IZ; procedure, shortened: as §3
Klebsiella pneumoniae [12] = test: Antibacterial activity against Klebsiella pneumoniae NCIMB 9111 after 24 hrs by broth microdilution method; conditions: NCIMB 9111, 24 h; procedure, shortened: as §1
Candida albicans [13] = test: Antifungal activity against Candida albicans ATCC 24433 after 48 hrs by broth microdilution method
Procedure, shortened: (§4)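 Broth microdilution (NCCLS) in Sabouraud dextrose broth, 2×10^5 CFU/ml per well. Compounds in 1% DMSO were two-fold serially diluted over 62.5–1000, with 0.05% final triphenyltetrazolium chloride as growth indicator. Plates were incubated 48 h at 26 °C and growth read by absorbance at 600 nm. MIC is the lowest concentration without visible growth. Triplicate, with two growth controls.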

Escherichia coli [14] = test: Antibacterial activity against Escherichia coli ATCC 25922 after 24 hrs by broth microdilution method; conditions: ATCC 25922, 24 h; procedure, shortened: as §1
Staphylococcus aureus [15] = test: Antibacterial activity against Staphylococcus aureus ATCC 25923 at 20 ug/disk after 24 hrs by agar diffusion method; conditions: ATCC 25923, 24 h, read-out: IZ; procedure, shortened: as §3
Enterococcus faecalis [16] = test: Antibacterial activity against Enterococcus faecalis ATCC 29212 after 24 hrs by broth microdilution method; conditions: ATCC 29212, 24 h; procedure, shortened: as §1
Candida albicans [17] = test: Antifungal activity against Candida albicans ATCC 10259 after 48 hrs by broth microdilution method; procedure, shortened: as §4
Enterococcus faecalis [18] = test: Antibacterial activity against Enterococcus faecalis ATCC 29212 at 20 ug/disk after 24 hrs by agar diffusion method; conditions: ATCC 29212, 24 h, read-out: IZ; procedure, shortened: as §3
Pseudomonas aeruginosa [19] = test: Antibacterial activity against Pseudomonas aeruginosa ATCC 27853 at 20 ug/disk after 24 hrs by agar diffusion method; conditions: ATCC 27853, 24 h, read-out: IZ; procedure, shortened: as §3
Escherichia coli [20] = test: Antibacterial activity against Escherichia coli ATCC 25922 at 20 ug/disk after 24 hrs by agar diffusion method; conditions: ATCC 25922, 24 h, read-out: IZ; procedure, shortened: as §3
Enterococcus faecalis [21] = test: Antibacterial activity against Enterococcus faecalis ATCC 29212 at 10 ug/disk after 24 hrs by agar diffusion method; conditions: ATCC 29212, 24 h, read-out: IZ
Procedure, shortened: (§5)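 Reference antibiotic discs (ampicillin or amikacin) placed on 4-mm Mueller-Hinton agar inoculated to semiconfluent growth from 2×10^6 CFU/ml suspensions. Incubation 24 h at 37 °C, then inhibition zone diameter read in mm. Triplicate, averaged; done per NCCLS 1993 disc standard.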

Escherichia coli [22] = test: Antibacterial activity against Escherichia coli ATCC 25922 at 10 ug/disk after 24 hrs by agar diffusion method; conditions: ATCC 25922, 24 h, read-out: IZ
Micrococcus luteus [23] = test: Antibacterial activity against Micrococcus luteus ATCC 10240 at 10 ug/disk after 24 hrs by agar diffusion method; conditions: ATCC 10240, 24 h, read-out: IZ; procedure, shortened: as §5
[24] = tested on: Staphylococcus epidermidis; test: Antibacterial activity against Staphylococcus epidermidis ATCC 12228 at 10 ug/disk after 24 hrs by agar diffusion method; conditions: ATCC 12228, 24 h, read-out: IZ; procedure, shortened: as §5
Staphylococcus aureus [25] = test: Antibacterial activity against Staphylococcus aureus ATCC 25923 at 10 ug/disk after 24 hrs by agar diffusion method; conditions: ATCC 25923, 24 h, read-out: IZ; procedure, shortened: as §5
Bacillus subtilis [26] = test: Antibacterial activity against Bacillus subtilis ATCC 6633 at 10 ug/disk after 24 hrs by agar diffusion method; conditions: ATCC 6633, 24 h, read-out: IZ; procedure, shortened: as §5
Klebsiella pneumoniae [27] = test: Antibacterial activity against Klebsiella pneumoniae NCIMB 9111 at 10 ug/disk after 24 hrs by agar diffusion method; conditions: NCIMB 9111, 24 h, read-out: IZ; procedure, shortened: as §5
Pseudomonas aeruginosa [28] = test: Antibacterial activity against Pseudomonas aeruginosa ATCC 27853 at 10 ug/disk after 24 hrs by agar diffusion method; conditions: ATCC 27853, 24 h, read-out: IZ; procedure, shortened: as §5

Compound | MBC (Micrococcus luteus [1]) | MIC (Micrococcus luteus [1]) | MBC (Staphylococcus aureus [2]) | MBC [5] | MIC [5] | MBC (Pseudomonas aeruginosa [9]) | MIC (Pseudomonas aeruginosa [9]) | MBC (Bacillus subtilis [10]) | MIC (Bacillus subtilis [10]) | MBC (Klebsiella pneumoniae [12]) | MIC (Klebsiella pneumoniae [12]) | MBC (Escherichia coli [14]) | MIC (Escherichia coli [14]) | MBC (Enterococcus faecalis [16]) | MIC (Enterococcus faecalis [16]) | zone of inhibition at 10 µg/disc (Enterococcus faecalis [21]) | zone of inhibition at 10 µg/disc (Escherichia coli [22]) | zone of inhibition at 10 µg/disc (Micrococcus luteus [23]) | zone of inhibition at 10 µg/disc [24] | zone of inhibition at 10 µg/disc (Staphylococcus aureus [25]) | other results
O=C(N[C@@H](Cc1ccccc1)C(=O)O)OCc1ccccc1 | > 3340 µM | 3340 µM (≈ 1000 µg/mL) | > 3340 µM | > 3340 µM | 3340 µM (≈ 1000 µg/mL) | > 3340 µM | > 3340 µM | 3340 µM (≈ 1000 µg/mL) | 1670 µM (≈ 500 µg/mL) | > 3340 µM | 3340 µM (≈ 1000 µg/mL) | > 3340 µM | 3340 µM (≈ 1000 µg/mL) | > 3340 µM | > 3340 µM | – | – | – | – | – | MIC (Staphylococcus aureus [2]): 3340 µM (≈ 1000 µg/mL); zone of inhibition at 20 µg/disc (Candida albicans [3]): 0 mm; zone of inhibition at 20 µg/disc [4]: 8 mm; zone of inhibition at 20 µg/disc (Bacillus subtilis [6]): 0 mm; zone of inhibition at 20 µg/disc (Klebsiella pneumoniae [7]): 0 mm; zone of inhibition at 20 µg/disc (Candida albicans [8]): 0 mm; zone of inhibition at 20 µg/disc (Micrococcus luteus [11]): 0 mm; MFC (Candida albicans [13]; ATCC 24433, 48 h): 1660 µM (≈ 497 µg/mL); MIC (Candida albicans [13]; ATCC 24433, 48 h): 830 µM (≈ 248 µg/mL); zone of inhibition at 20 µg/disc (Staphylococcus aureus [15]): 0 mm; MFC (Candida albicans [17]; ATCC 10259, 48 h): 1660 µM (≈ 497 µg/mL); MIC (Candida albicans [17]; ATCC 10259, 48 h): 830 µM (≈ 248 µg/mL); zone of inhibition at 20 µg/disc (Enterococcus faecalis [18]): 0 mm; zone of inhibition at 20 µg/disc (Pseudomonas aeruginosa [19]): 0 mm; zone of inhibition at 20 µg/disc (Escherichia coli [20]): 0 mm
NYSTATIN | – | – | – | – | – | – | – | – | – | – | – | – | – | – | – | – | – | – | – | – | MFC (Candida albicans [13]): 60 µM; MIC (Candida albicans [13]): 30 µM; MFC (Candida albicans [17]): 140 µM; MIC (Candida albicans [17]): 70 µM
CC1(C)S[C@@H]2[C@H](NC(=O)[C@H](N)c3ccccc3)C(=O)N2[C@H]1C(=O)O [AMPICILLIN] | 2 µM (≈ 0.699 µg/mL) | 1 µM (≈ 0.349 µg/mL) | 4 µM (≈ 1.4 µg/mL) | 6 µM (≈ 2.1 µg/mL) | 3 µM (≈ 1.05 µg/mL) | 46 µM (≈ 16.1 µg/mL) | 23 µM (≈ 8.04 µg/mL) | 10 µM (≈ 3.49 µg/mL) | 5 µM (≈ 1.75 µg/mL) | 33 µM (≈ 11.5 µg/mL) | 11 µM (≈ 3.84 µg/mL) | 22 µM (≈ 7.69 µg/mL) | 11 µM (≈ 3.84 µg/mL) | 6 µM (≈ 2.1 µg/mL) | 3 µM (≈ 1.05 µg/mL) | 16 mm | 18 mm | 33 mm | 12 mm | 26 mm | zone of inhibition at 10 µg/disc (Bacillus subtilis [26]): 15 mm; zone of inhibition at 10 µg/disc (Klebsiella pneumoniae [27]): 23 mm
NCC[C@H](O)C(=O)N[C@@H]1C[C@H](N)[C@@H](O[C@H]2O[C@H](CN)[C@@H](O)[C@H](O)[C@H]2O)[C@H](O)[C@H]1O[C@H]1O[C@H](CO)[C@@H](O)[C@H](N)[C@H]1O [AMIKACIN] | – | – | – | – | – | 12 µM (≈ 7.03 µg/mL) | 6 µM (≈ 3.51 µg/mL) | – | – | 9 µM (≈ 5.27 µg/mL) | 3 µM (≈ 1.76 µg/mL) | 6 µM (≈ 3.51 µg/mL) | 3 µM (≈ 1.76 µg/mL) | – | – | 23 mm | 30 mm | 31 mm | 33 mm | 25 mm | zone of inhibition at 10 µg/disc (Bacillus subtilis [26]): 32 mm; zone of inhibition at 10 µg/disc (Klebsiella pneumoniae [27]): 25 mm; zone of inhibition at 10 µg/disc (Pseudomonas aeruginosa [28]): 30 mm
